# Results: ChEMBL document CHEMBL1126292, “Selective beta 3-adrenergic agonists of brown adipose tissue and thermogenesis. 2. [4-[2-[(2-Hydroxy-3-phenoxypropyl)amino]ethoxy]phenoxy]acetamides” (J Med Chem, 1992)
# Assays:
# [1] = target: Beta-3 adrenergic receptor (Rattus norvegicus) (UniProt P26255); assay: Stimulation of GDP binding against beta-3 adrenergic receptor in brown adipose tissue (BAT) mitochondria of rats after peroral administration (Dose necessary to produce 50% of the isoprenaline effect).
# Beta-3 adrenergic receptor (Rattus norvegicus), sequence (P26255 whole entry): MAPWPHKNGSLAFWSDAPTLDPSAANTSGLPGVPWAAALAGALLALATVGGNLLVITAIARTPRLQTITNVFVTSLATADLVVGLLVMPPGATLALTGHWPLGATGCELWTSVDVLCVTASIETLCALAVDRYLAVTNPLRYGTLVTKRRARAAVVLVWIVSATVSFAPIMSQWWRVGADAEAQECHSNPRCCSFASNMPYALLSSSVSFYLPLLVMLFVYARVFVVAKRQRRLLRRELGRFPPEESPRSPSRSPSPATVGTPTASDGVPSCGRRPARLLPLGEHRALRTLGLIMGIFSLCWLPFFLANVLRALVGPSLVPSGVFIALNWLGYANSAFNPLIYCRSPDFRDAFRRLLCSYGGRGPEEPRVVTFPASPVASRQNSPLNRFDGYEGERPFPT
# [2] = Partition coefficient (logP); type: physicochemical; conditions: octanol/water
# In short: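 log P is the octanol–water partition coefficient.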
# [3] = Aqueous solubility at a pH 7; type: physicochemical; conditions: read-out: S
# In short: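 Aqueous solubility was measured on the hydrochloride salts in aqueous buffer of 0.15 M sodium chloride and 0.01 M sodium dihydrogen phosphate at pH 7. Values are given in mg mL⁻¹.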
# [4] = system: Rattus norvegicus; assay: Ratio of the dose (D500, peroral administration) elevating the rat heart rate to 500 bpm and GDP ED50.; type: functional
# [5] = target: Beta-3 adrenergic receptor (Rattus norvegicus) (UniProt P26255); assay: Dose of the compound (peroral administration) to […] GDP binding against Beta-3 adrenergic receptor in brown adipose tissue(BAT mitochondria) of rats. [Dose necessary to produce 50% of the isoprenaline effect]
Compound,GDP ED50 [1],logP [2],solubility [3],GDP ED50 [5],Selectivity index [4]
O=C(COc1ccc(OCCNCC(O)COc2ccccc2)cc1)NCc1ccc(Cl)cc1Cl (centres undefined),2.77 mg/kg,–,–,–,–
O=C(COc1ccc(OCCNCC(O)COc2ccccc2)cc1)N1Cc2ccccc2C1 (centres undefined),1.3 mg/kg,–,–,–,–
C=CCNC(=O)COc1ccc(OCC(C)NCC(O)COc2ccccc2)cc1 (centres undefined),1.03 mg/kg,–,–,–,>20
COCCCNC(=O)COc1ccc(OCCNCC(O)COc2ccccc2)cc1 (centres undefined),0.83 mg/kg,–,–,–,>100
O=C(COc1ccc(OCCNCC(O)COc2ccccc2)cc1)N1CCCCC1 (centres undefined),0.4 mg/kg,2.6,2000 µg/mL,–,>100
CCN(CC)C(=O)COc1ccc(OCCNCC(O)COc2ccccc2)cc1 (centres undefined),1.16 mg/kg,–,–,–,33
O=C(COc1ccc(OCCNCC(O)COc2ccccc2)cc1)NC1CC1 (centres undefined),0.79 mg/kg,–,–,–,>50
O=C(COc1ccc(OCCNCC(O)COc2ccccc2)cc1)NCc1cccs1 (centres undefined),0.69 mg/kg,–,–,–,–
O=C(COc1ccc(OCCNCC(O)COc2ccccc2)cc1)NC1CCCC1 (centres undefined),3.1 mg/kg,–,–,–,>10
CNC(=O)COc1cccc(OCCNCC(O)COc2ccccc2)c1 (centres undefined),0.31 mg/kg,–,–,–,74
O=C(COc1ccc(OCCNCC(O)COc2ccccc2)cc1)NCc1ccco1 (centres undefined),1.53 mg/kg,–,–,–,–
O=C(COc1ccc(OCCNCC(O)COc2ccccc2)cc1)N1CCCC1 (centres undefined),1.8 mg/kg,–,–,–,>50
NC(=O)COc1ccc(OCCNCC(O)COc2ccccc2F)cc1 (centres undefined),2.24 mg/kg,–,–,–,>10
O=C(COc1ccc(OCCNCC(O)COc2ccccc2)cc1)Nc1ccccc1 (centres undefined),1.38 mg/kg,–,–,–,–
O=C(COc1ccc(OCCNCC(O)COc2ccccc2)cc1)NCCc1ccccc1 (centres undefined),1.23 mg/kg,–,–,–,>50
O=C(COc1ccc(OCCNCC(O)COc2ccccc2)cc1)NCCCO (centres undefined),0.47 mg/kg,0.5,36000 µg/mL,–,>100
O=C(COc1ccc(OCCNCC(O)COc2ccccc2)cc1)N1CCOCC1 (centres undefined),0.54 mg/kg,–,–,–,>100
CNC(=O)COc1ccc(OCC(C)NCC(O)COc2ccccc2)cc1 (centres undefined),0.25 mg/kg,–,–,–,>10
CNC(=O)COc1ccc(OCCNCC(O)COc2ccccc2F)cc1 (centres undefined),1.1 mg/kg,–,–,–,>50
O=C(COc1ccc(OCCNCC(O)COc2ccccc2)cc1)NOCc1ccccc1 (centres undefined),0.48 mg/kg,–,–,–,–
COCCNC(=O)COc1ccc(OCCNC[C@H](O)COc2ccc(O)cc2)cc1,4.16 mg/kg,–,–,–,–
CC(NC(=O)COc1ccc(OCCNCC(O)COc2ccccc2)cc1)c1ccccc1 (centres undefined),0.96 mg/kg,–,–,–,>10
O=C(COc1ccc(OCCNCC(O)COc2ccccc2)cc1)NCc1ccc(Cl)cc1 (centres undefined),0.92 mg/kg,–,–,–,>50
O=C(COc1ccc(OCCNCC(O)COc2ccccc2)cc1)NCCOc1ccccc1 (centres undefined),0.72 mg/kg,–,–,–,>100
O=C(COc1ccc(OCCNCC(O)COc2ccccc2)cc1)NCc1ccccc1 (centres undefined),0.25 mg/kg,3.2,40 µg/mL,–,>100
NC(=O)CNC(=O)COc1ccc(OCCNCC(O)COc2ccccc2)cc1 (centres undefined),1.18 mg/kg,–,–,–,>50
O=C(COc1ccc(OCCNCC(O)COc2ccccc2F)cc1)N1CCCCC1 (centres undefined),7.9 mg/kg,–,–,–,–
CN(Cc1ccccc1)C(=O)COc1ccc(OCCNCC(O)COc2ccccc2)cc1 (centres undefined),8.6 mg/kg,–,–,–,–
O=C(COc1ccc(OCCNCC(O)COc2ccccc2)cc1)N1CCc2ccccc2C1 (centres undefined),0.44 mg/kg,–,–,–,>100
O=C(COc1ccc(OCCNCC(O)COc2ccccc2)cc1)N1CCCO1 (centres undefined),0.49 mg/kg,–,–,–,–

# More lines, main results first:
GDP ED50 [1],logP [2],solubility [3],GDP ED50 [5],Compound,Selectivity index [4]
0.24 mg/kg,1.7,11000 µg/mL,–,COCCNC(=O)COc1ccc(OCCNCC(O)COc2ccccc2)cc1 (centres undefined),>100
0.64 mg/kg,–,–,–,C=CCNC(=O)COc1ccc(OCCNCC(O)COc2ccccc2)cc1 (centres undefined),>100
1.2 mg/kg,–,–,–,CNC(=O)COc1ccc(OCCNCC(O)COc2ccccc2)cc1 (centres undefined),>50
1.5 mg/kg,–,–,–,CCCCNC(=O)COc1ccc(OCCNCC(O)COc2ccccc2)cc1 (centres undefined),>100
1.4 mg/kg,–,–,–,CN(C)C(=O)COc1ccc(OCCNCC(O)COc2ccccc2)cc1 (centres undefined),>50
0.85 mg/kg,–,–,–,CC(CO)NC(=O)COc1ccc(OCCNCC(O)COc2ccccc2)cc1.O (centres undefined),>50
3.2 mg/kg,–,–,–,CC(C)CNC(=O)COc1ccc(OCCNCC(O)COc2ccccc2)cc1 (centres undefined),–
0.5 mg/kg,–,–,–,O=C(COc1ccc(OCCNCC(O)COc2ccccc2)cc1)NO (centres undefined),>100
1.15 mg/kg,–,–,–,NNC(=O)COc1ccc(OCCNCC(O)COc2ccccc2)cc1 (centres undefined),–
0.5 mg/kg,–,–,–,CCNC(=O)COc1ccc(OCCNCC(O)COc2ccccc2)cc1 (centres undefined),>100
0.57 mg/kg,–,–,–,CNC(=O)COc1ccc(OCCNC[C@H](O)COc2ccccc2)cc1,>100
3.88 mg/kg,–,–,–,COCC(C)NC(=O)COc1ccc(OCCNCC(O)COc2ccccc2)cc1 (centres undefined),–
69.9 mg/kg,–,–,–,COCCNC(=O)COc1ccc(OCCNC[C@@H](O)COc2ccccc2)cc1,–
0.3 mg/kg,1.1,400 µg/mL,–,NC(=O)COc1ccc(OCCNCC(O)COc2ccccc2)cc1 (centres undefined),>100
0.77 mg/kg,–,–,–,O=C(COc1ccc(OCCNC[C@H](O)COc2ccccc2)cc1)NCCO,>50
0.67 mg/kg,–,–,–,O=C(COc1ccc(OCCNCC(O)COc2ccccc2)cc1)NCCO (centres undefined),>100
1.7 mg/kg,–,–,–,CCC(C)NC(=O)COc1ccc(OCCNCC(O)COc2ccccc2)cc1 (centres undefined),–
0.4 mg/kg,2.4,900 µg/mL,–,CC(C)NC(=O)COc1ccc(OCCNCC(O)COc2ccccc2)cc1 (centres undefined),>100
–,2.4,600 µg/mL,0.2 mg/kg,CCCNC(=O)COc1ccc(OCCNCC(O)COc2ccccc2)cc1 (centres undefined),>100
0.34 mg/kg,–,–,–,COCCNC(=O)COc1ccc(OCCNC[C@H](O)COc2ccccc2)cc1,>100
